STAT1 inh – STAT1 signaling inhibitors, primary screen, cell-based, HTS, luciferase reporter; NIH 3T3 STAT1-luciferase reporter, IFN-gamma, luminescence; inhibition, % at 5.5 µM; 200,000 tested, 0.35% active; AID 920, 2007;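 active means inhibition above a set limit, the mean inhibition across all tested compounds plus 3 SD, cut at about 34% in these data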;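 further: 0% = IFN-gamma with DMSO and 100% = IFN-gamma with 300 µM nifuroxazide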
L929 necroptosis – inhibitors of zVAD-triggered necroptosis, primary screen, L929 cells; L929 zVAD necroptosis rescue, ATP luminescence, 24 h; with zVAD 60 µM; viability rescue, % at 10 µM; 220,000 tested, 0.38% active; AID 1377, 2008;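 active means activation, scaled between plate controls, above about 75%, limit read from the data; inactive means activation under that limit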;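 further: 0% = zVAD with DMSO and 100% = DMSO alone without zVAD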
TNF necrop inh – inhibitors of TNF-alpha triggered necroptosis, primary screen, cell-based, Jurkat FADD-/-, single concentration; AID 463075, 2010; 220,000 tested, 0.068% active; activation (protection from cell death), % at 10 µM; Jurkat FADD-/- TNF necroptosis rescue, ATP luminescence, 24 h; 0 = TNF only, 100 = no-TNF cells;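 active means activation, meaning protection from cell death, of at least 50% relative to plate controls; inactive means activation below 50%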;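 further: necroptosis triggered by 40 ng/mL TNF-alpha added together with compound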
STAT3 blocker – IL-6 driven STAT3 reporter inhibitors, primary screen, U3A cells, luciferase, luminescence, MLSCN library. AID 862, 2007. 190,000 tested, 0.89% active. IL-6 STAT3-luciferase reporter; host cell line lacks STAT1. inhibition, % at 5.5 µM;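 active means inhibition above the mean inhibition across all screened compounds plus 3 SD, cut at about 44% in these data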;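 further: 0% = DMSO only wells and 100% = 100 µM nifuroxazide control wells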
STAT3 activator – IL-6 driven STAT3 reporter potentiators, primary screen, U3A cells, luciferase, luminescence, MLSCN library; activation (% of control), % at 5.6 µM; IL-6 STAT3-luciferase reporter; 100% = signal with IL-6 EC80 alone; 190,000 tested, 0.91% active;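 active means activation above the screen-wide mean of compound activation plus 3 SD, cut at about 130% in these data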;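 further: 0% = background luminescence of wells with medium and substrate only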
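Test system: STAT3-luciferase reporter U3A cells; Detection: reporter luminescence signal; Times: 1 h compound pre-exposure, 6 h IL-6 stimulation, 37 °C; Benchmarks: IL-6-only high control; Also added: IL-6 stimulus at 33 ng/mL final.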
* marks the source's active call; other numbers are inactive results. Shown are actives, neighbours in structure and some others; about 2.1% of the full set was active somewhere.

Results for NC(=S)Nc1nc2ccccc2s1 ?
STAT1 inh: -40; L929 necroptosis: 0; TNF necrop inh: -2; STAT3 blocker: -55; STAT3 activator: 155*

What do the screens show for `COc1ccccc1OCC(=O)Nc1ccc(O)cc1C(=O)O`?
STAT1 inh: 1; L929 necroptosis: 0; TNF necrop inh: 0; STAT3 blocker: 9; STAT3 activator: 99

Results for CCn1c([N+](=O)[O-])nc2c1c(=O)[nH]c(=O)n2C ?
STAT1 inh: 18; L929 necroptosis: -2; TNF necrop inh: 51*; STAT3 blocker: 3; STAT3 activator: 97

Results for COC1=C(Nc2ccc(C)cc2)C(=O)c2ccccc2C1=O ?
STAT1 inh: -12; L929 necroptosis: 1; TNF necrop inh: -1; STAT3 blocker: -18; STAT3 activator: 112

How did Cc1cccc(N(C(=O)CNC(=O)c2cccs2)C(C(=O)NC2CCCC2)c2cccnc2)c1 (centres undefined) do in these assays?
STAT1 inh: -4; L929 necroptosis: 0; TNF necrop inh: -5; STAT3 blocker: 9; STAT3 activator: 98

Results for CCOC(=O)N1CCN(C(=O)c2cc(COc3ccc4ncccc4c3)on2)CC1 ?
STAT1 inh: 43*; L929 necroptosis: -1; TNF necrop inh: -6; STAT3 blocker: 56*; STAT3 activator: 54

How did CCOc1cccc(C(=O)Nc2nc(-c3ccc(S(=O)(=O)N4CCOCC4)cc3)cs2)c1 do in these assays?
STAT1 inh: 35*; L929 necroptosis: 0; TNF necrop inh: -6; STAT3 blocker: 34; STAT3 activator: 73

Results for CCOC(=O)c1c(CN2CCOCC2)oc2ccc(OC)cc12 ?
STAT1 inh: 3; L929 necroptosis: 0; TNF necrop inh: 0; STAT3 blocker: 4; STAT3 activator: 99

Results for CCNC(=S)NNC(=O)c1cc(-c2ccc(OCC)cc2)nc2ccccc12 ?
STAT1 inh: 86*; L929 necroptosis: -1; TNF necrop inh: -23; STAT3 blocker: 99*; STAT3 activator: 14

How did Cn1c(CC(=O)Nc2ccccc2)c(Sc2ccccc2)c2ccccc21 do in these assays?
STAT1 inh: 1; L929 necroptosis: 0; TNF necrop inh: 3; STAT3 blocker: -36; STAT3 activator: 135*

How did O=C(CCc1nnc(CCC2CCCCC2)o1)NCCc1ccccn1 do in these assays?
STAT1 inh: -6; L929 necroptosis: 0; TNF necrop inh: 0; STAT3 blocker: 6; STAT3 activator: 98

Results for Nc1nc2n(n1)C(c1cccc(Cl)c1)CC(c1ccc(F)cc1)N2 (centres undefined) ?
STAT1 inh: -3; L929 necroptosis: 0; TNF necrop inh: 0; STAT3 blocker: 0; STAT3 activator: 104

How did CCOc1ccc(-c2nnc(SCC(=O)N3CCN(c4ccccc4)CC3)o2)cc1 do in these assays?
STAT1 inh: 0; L929 necroptosis: 1; TNF necrop inh: 1; STAT3 blocker: 0; STAT3 activator: 100

What do the screens show for `CC(=O)c1c(C)[nH]c(C(=O)Nc2ccc(C)cn2)c1C`?
STAT1 inh: 39*; L929 necroptosis: 0; TNF necrop inh: 0; STAT3 blocker: 90*; STAT3 activator: 24

What do the screens show for `Cc1cc(N2CCOCC2)ccc1/C=C1/SC(=O)NC1=O`?
STAT1 inh: -58; L929 necroptosis: 9; TNF necrop inh: 0; STAT3 blocker: -42; STAT3 activator: 138*

Results for COc1ccc(C2=C(C#N)C(=O)OC2)cc1 ?
STAT1 inh: 36*; L929 necroptosis: 0; TNF necrop inh: -5; STAT3 blocker: 6; STAT3 activator: 97

How did O=C(Nc1ccccc1C(=O)N/N=C/c1ccncc1)c1ccccc1 do in these assays?
STAT1 inh: 54*; L929 necroptosis: -2; TNF necrop inh: -12; STAT3 blocker: 67*; STAT3 activator: 45

How did O=c1c(C=NCc2cccnc2)c(C(F)(F)F)[nH]n1-c1nc2ccccc2s1 do in these assays?
STAT1 inh: 38*; L929 necroptosis: -1; TNF necrop inh: -5; STAT3 blocker: 56*; STAT3 activator: 54

Results for COc1ccc(S(=O)(=O)Nc2ccccc2C(F)(F)F)cc1 ?
STAT1 inh: 5; L929 necroptosis: 0; TNF necrop inh: -1; STAT3 blocker: 3; STAT3 activator: 100

How did Cc1cc(C(F)(F)F)c(C#N)c(SCC(=O)Nc2nc3ccccc3s2)n1 do in these assays?
STAT1 inh: -60; L929 necroptosis: 1; TNF necrop inh: 3; STAT3 blocker: -21; STAT3 activator: 120

High-throughput results as filed in PubChem BioAssay.
